Test [1] can be described thus: OD615 S. cerevisiae growth inhibition, permissive medium, pilot counter-assay, permissive growth control for S. cerevisiae lifespan shortening project (AID 705;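 active = growth inhibition above 25% in both replicates, a cutoff set 3 SD above the mean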). As to conditions: OD615, 24 h, at 10 µM, active compounds read high. Put shortly:
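System: Engineered DeaD yeast | Buffer or medium: SC raffinose/galactose permissive medium | Doses: 10 µM single dose, 0.25% DMSO | Times: 24 h exposure, 30 °C | Measured by: OD615 turbidity read | Read-out: Yeast growth inhibition indicated by reduced 24 h OD615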

A short description of test [2]: Restrictive medium S. cerevisiae growth inhibition, OD615, pilot screen of yeast lifespan reduction project, restrictive growth control (AID 706;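 active = growth inhibition above a set limit, 3 SD over mean compound inhibition, in both replicates, cut at about 43% in these data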;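 also: modified DeaD lifespan yeast strain shifted to restrictive glucose medium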). As to conditions: OD615, 48 h, at 10 µM, active compounds read high. Put shortly:
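Assay system: engineered S. cerevisiae DeaD strain; Buffer or medium: CSMM-D glucose medium; Dosing: 10 µM compound, 0.25% DMSO; Times: cell pre-growth 4 h, compound exposure 48 h, 30 °C; Detection: absorbance (optical density) measured at 615 nm.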

Test [3] in a line: viability gain of MRP-1-high H69AR cells under doxorubicin, pilot screen, MRP-1 activator project, CellTiter-Glo, duplicate (AID 807;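 active = viability increase at or above a cutoff of the median across tested compounds plus 3 SD, cut at about 8.5% in these data, passing the limit was not always enough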;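 also: compound pretreatment 18-22 h then 72 h combined with doxorubicin; 0% = doxorubicin alone and 100% = vehicle without doxorubicin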). As to conditions: H69AR viability with doxorubicin, CellTiter-Glo luminescence; at 10 µM; active compounds read high. Background: Cellular ATP, detected with luciferase, serves as a proxy for viable cell number.
Test [4] can be described thus: growth suppression of beta-catenin knockout HCT116, pilot screen, human colon tumor cells (AID 823;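 active = cell viability at or below a set limit in both duplicate runs, the limit being the all-compound median minus 4 SD, cut at about 23% in these data, passing the limit was not always enough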;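 also: 0% = wells killed by 20 µM Hyamine and 100% = untreated DMSO cell wells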). As to conditions: CellTiter-Glo, 60 h, at 10 µM, active compounds read low.
The nature of test [5]: growth suppression of PTEN-deleted HCT116, pilot screen, cell-based, HCT116 clonal line, CellTiter-Glo (AID 824;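 active = viability at or below 27.92% in each of two runs, the all-compound median minus 4 SD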;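 also: 0% = 20 µM Hyamine control and 100% = vehicle cell control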). As to conditions: 60 h, at 10 µM, active compounds read low.
Test [6] can be described thus: inhibitors of the yeast RAM network, pilot screen, dse1pr::URA3 reporter, 5-FOA selection (AID 869;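 active = inhibition over a set limit, the all-compound mean plus 3 SD, in both replicate runs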;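 also: 0% = DMSO wells with no growth and 100% = 10 µM 1-NA-PP1 with full growth; RAM network block rescues cells from 5-FOA so hits raise OD615 growth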). As to conditions: S. cerevisiae dse1pr::URA3 5-FOA growth, OD615, 2 d; at 10 µM; active compounds read high; strain carries analog-sensitive mutant Cbk1 kinase.
Test [7] in a line: RAM signaling pathway blockade in yeast – S. cerevisiae, Pdr1DBD-CYC8 efflux-inhibited sensitized strain, primary screen (AID 1298).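 Also: 0% = DMSO untreated cells without growth and 100% = 10 µM 1-NA-PP1 full growth; higher means more yeast growth rescued from 5-FOA killing.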 The following applies: S. cerevisiae cbk1-as DSE1-URA3 strain, 5-FOA growth OD615, 2 d; at 50 µM; active compounds read high.

A number with no mark means an inactive call. Results filed as inconclusive are left out. The source made the active and inactive calls.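 The calls were made as follows, unless noted: active = RAM network inhibition above 8.4% in each of two replicates, 3 SD over the compound average; inconclusive = above 8.4% inhibition in only one replicate; inactive = 8.4% inhibition or less in each replicate.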

As usually defined, the viability is a read-out of living cells in per cent, often relative to untreated cells. For orientation: inhibition means the change of the read-out against control, counted positive when it falls.

As to `CC(C)CNC1=CC(=O)CC(c2ccco2)C1` (centres undefined), the growth inhibition in test [1] was -13%; in test [2] it was -15.9%. The viability increase in test [3] is -1.92%. For the same molecule, the viability was 91.5% in test [4] and 93.8% in test [5]. The inhibition in test [6] was 1.17%. Further, the RAM network inhibition in test [7] is -0.73%.
Regarding `Clc1ccccc1OCCN1CCCCC1`, the growth inhibition in test [1] is -14.4%; in test [2], -20.6%. In addition, the viability increase in test [3] is 0.57%. The viability in test [4] is 85.5%; in test [5], 96.2%. Further, the inhibition in test [6] was 0.6%. The RAM network inhibition in test [7] was 6.74%.
In the case of `COCCCNc1ncnc2nc[nH]c12`, the growth inhibition was 4.6% in test [1] and -1.01% in test [2]. For the same molecule, the viability increase in test [3] was 1.43%. The viability in test [4] and in test [5] was 104% throughout. Moreover, the inhibition in test [6] was 0.885%. Moreover, in test [7], the RAM network inhibition was 1.74%.
On to `COc1ccc(NC(=O)NCCCN2CCCC2=O)cc1`, for which the growth inhibition in test [1] is -2.73%; in test [2] it was 8.62%. Also, the viability increase in test [3] is 0.12%. For the same molecule, the viability in test [4] is 105%; in test [5], 103%. In addition, in test [6], the inhibition was 0.945%. Also, in test [7], the RAM network inhibition is -0.16%.
As to `COc1ccc(CN2CCNC(=O)C2CC(=O)O)c(OC)c1` (centres undefined), the growth inhibition is -18.7% in test [1] and -24% in test [2]. Besides, in test [3], the viability increase is -2.1%. Further, the viability was 105% in test [4] and 93.1% in test [5]. In addition, the inhibition in test [6] is 2.47%. Moreover, the RAM network inhibition in test [7] was 1.42%.
As for `CSc1cccc(NC(=O)CN(c2cc(C)ccc2C)S(C)(=O)=O)c1`, the growth inhibition in test [1] was -4.02%; in test [2], -2.52%. Also, in test [3], the viability increase was -3.54%. Besides, the viability in test [4] is 77.4%; in test [5] it was 79.8%. The inhibition in test [6] was -0.95%. For the same molecule, the RAM network inhibition in test [7] was 1.46%.
For the molecule `CCCN1C(=O)c2cc(C(=O)NCc3cccs3)ccc2C1O` (centres undefined), the values for the growth inhibition in test [1] and in test [2] were -5.98% and -16.4%, respectively. Further, in test [3], the viability increase was -0.99%. Also, the viability was 107% in test [4] and 96.7% in test [5]. The inhibition in test [6] was 1.94%. Besides, the RAM network inhibition in test [7] is -0.69%.
In the case of `O=C(CC1Oc2ccccc2NC1=O)NCCCN1CCN(Cc2ccccc2)CC1` (centres undefined), the growth inhibition in test [1] was 2.54%; in test [2], -3.21%. For the same molecule, in test [3], the viability increase is -3.71%. Moreover, the viability in test [4] is 94.3%; in test [5], 93.3%. Besides, the inhibition in test [6] was 1.56%. The RAM network inhibition in test [7] was 5.35%.
On to `COCc1cc(CN2CCCC2)c(O)c2ncccc12`, for which the values for the growth inhibition in test [1] and in test [2] were -11.1% and -11.6%, respectively. For the same molecule, in test [3], the viability increase is 0.15%. In addition, the viability is 8.07% (active) in test [4] and 11.3% (active) in test [5]. Moreover, the inhibition in test [6] was -0.255%. Moreover, the RAM network inhibition in test [7] was 5.55%.
In the case of `O=C(Nc1ccc(Br)cc1F)c1ccncc1`, the growth inhibition in test [1] is -7.26%; in test [2], -13.4%. The viability increase in test [3] is 1.37%. Further, the results for the viability in test [4] and in test [5] were 97% and 98.6%, respectively. The inhibition in test [6] is 2.7%. Moreover, the RAM network inhibition in test [7] is 5.07%.
On to `CCOC(=O)Nc1ccccc1C(=O)N1CCOCC1`, for which the results for the growth inhibition in test [1] and in test [2] were -8.68% and -2.7%, respectively. Besides, the viability increase in test [3] is -0.42%. Also, the viability in test [4] is 97.5%; in test [5] it was 98%. Also, the inhibition in test [6] was 1.89%. In addition, the RAM network inhibition in test [7] was 2.52%.
Regarding `COc1ccc(-n2c(SCC(=O)Nc3ccccc3)nc3c(c2=O)SCC3)cc1`, the growth inhibition in test [1] is -1.34%; in test [2], 0.23%. In addition, the viability increase in test [3] was 3.8%. For the same molecule, the viability was 101% in test [4] and 96% in test [5]. In test [6], the inhibition is 0.755%. Moreover, the RAM network inhibition in test [7] was 9.27%.
With `O=S(=O)(c1ccc(Br)cc1)N1CCn2c(nc3ccccc32)C1`, the growth inhibition in test [1] is -6.87%; in test [2] it was -3.65%. For the same molecule, in test [3], the viability increase was -2.52%. For the same molecule, the viability is 101% in test [4] and 97.5% in test [5]. Besides, the inhibition in test [6] is 2.46%. Also, in test [7], the RAM network inhibition was 6.31%.
As to `N#Cc1nc(COc2cccc(Cl)c2)oc1NCc1ccco1`, the growth inhibition was -14% in test [1] and 3.77% in test [2]. Also, in test [3], the viability increase is -2.87%. Also, the viability in test [4] is 89%; in test [5], 89.4%. Moreover, the inhibition in test [6] is 1.65%. Also, the RAM network inhibition in test [7] was 7.41%.
With `CCCCCOc1ccc(NC(=O)CCCC(=O)O)cc1`, the growth inhibition is -3.13% in test [1] and 2.42% in test [2]. Also, in test [3], the viability increase is -0.75%. For the same molecule, the viability in test [4] is 91.1%; in test [5] it was 97.8%. Moreover, the inhibition in test [6] is -0.545%. The RAM network inhibition in test [7] is 1.02%.
As to `Cc1cc2ncn(C(=O)c3c(-c4c(Cl)cccc4Cl)noc3C)c2cc1C`, the growth inhibition in test [1] was 0.3%; in test [2], 5.04%. Moreover, the viability increase in test [3] is -3.42%. Besides, the viability in test [4] was 95.5%; in test [5], 94.5%. Moreover, in test [6], the inhibition is 1.99%. In addition, the RAM network inhibition in test [7] is 8.25%.
For the molecule `CCCn1c(C(O)c2ccc(OCC)cc2)nc2ccccc21` (centres undefined), the results for the growth inhibition in test [1] and in test [2] were -8.12% and -1.57%, respectively. The viability increase in test [3] is -3.93%. Further, the viability was 94.9% in test [4] and 82.3% in test [5]. Besides, the inhibition in test [6] was 1.36%. The RAM network inhibition in test [7] was -1.01%.

The values above are taken from PubChem BioAssay.
